Assay results from ChEMBL document CHEMBL3593170 (J Nat Prod, 2015).
Active and inactive are the calls of the source. The rule behind the calls is not given here.

Key:
[1] = molecular target: T1, Transient receptor potential cation channel subfamily A member 1 (Homo sapiens, UniProt O75762); assay: Activation of human TRPA1 expressed in TREx-HEK cells at 1 uM by Fluo-4 AM dye-based Ca2+ imaging assay; assay type: cell-based
In short: (§1)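 Tetracycline-induced (1 μg/mL, 24 h after seeding) TREx HEK cells stably expressing hTRPA1, or TREx HEK cells not expressing TRPA1; Fluo-4 AM 3 μM loading 1 h 37 °C; Ca2+ change read at 37 °C. Response as % of 5 μM ionomycin; mean ± SEM, n = 3−8.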

[2] = molecular target: T1, Transient receptor potential cation channel subfamily A member 1; assay: Activation of human TRPA1 expressed in TREx-HEK cells at 1 uM in presence of TRPA1 antagonist HC030031 by Fluo-4 AM dye-based Ca2+ imaging assay; assay type: cell-based; in short: as §1
[3] = molecular target: T2, Transient receptor potential cation channel subfamily V member 1 (Homo sapiens, UniProt Q8NER1); assay: Activation of human TRPV1 expressed in TREx-HEK cells by Fluo-4 AM dye-based Ca2+ imaging assay; assay type: cell-based
T2 sequence (Q8NER1 whole entry): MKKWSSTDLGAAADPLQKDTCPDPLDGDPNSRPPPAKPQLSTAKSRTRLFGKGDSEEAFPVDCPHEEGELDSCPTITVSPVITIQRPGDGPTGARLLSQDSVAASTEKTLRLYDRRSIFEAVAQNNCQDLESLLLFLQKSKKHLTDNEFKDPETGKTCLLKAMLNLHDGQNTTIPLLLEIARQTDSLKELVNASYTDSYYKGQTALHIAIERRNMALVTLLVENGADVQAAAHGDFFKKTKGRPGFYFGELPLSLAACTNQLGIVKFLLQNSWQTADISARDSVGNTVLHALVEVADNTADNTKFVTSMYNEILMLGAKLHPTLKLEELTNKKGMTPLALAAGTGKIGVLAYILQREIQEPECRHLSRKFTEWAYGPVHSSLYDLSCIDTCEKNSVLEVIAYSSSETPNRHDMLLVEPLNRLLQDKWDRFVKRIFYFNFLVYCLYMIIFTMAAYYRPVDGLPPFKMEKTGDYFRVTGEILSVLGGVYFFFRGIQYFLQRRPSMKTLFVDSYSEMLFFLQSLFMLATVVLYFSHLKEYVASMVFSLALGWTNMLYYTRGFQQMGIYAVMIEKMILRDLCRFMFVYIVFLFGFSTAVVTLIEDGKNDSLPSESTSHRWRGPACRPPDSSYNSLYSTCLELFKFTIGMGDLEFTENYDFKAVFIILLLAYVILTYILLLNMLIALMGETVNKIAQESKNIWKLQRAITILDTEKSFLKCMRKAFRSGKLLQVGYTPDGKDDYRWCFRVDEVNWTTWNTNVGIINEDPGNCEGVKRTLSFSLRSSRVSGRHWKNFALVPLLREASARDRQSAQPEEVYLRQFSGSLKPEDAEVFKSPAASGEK

[4] = Effect on Ca2+ response in TREx-HEK cells at 300 uM by Fluo-4 AM dye-based Ca2+ imaging assay; assay type: ADME, cell-based; conditions: human
In short: (§2)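 TREx HEK cells stably expressing hTRPV1 (tetracycline 1 μg/mL induction) or parental TREx HEK cells lacking TRPV1, Fluo-4 AM (3 μM, 1 h, 37 °C) loaded; compounds at 300 μM, capsazepine 30 μM co-added where stated; Ca2+ at 37 °C as % of 5 μM ionomycin; mean ± SEM, n = 3−7.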

[5] = Effect on Ca2+ response in TREx-HEK cells at 1 uM by Fluo-4 AM dye-based Ca2+ imaging assay; assay type: ADME, cell-based; conditions: human; in short: as §1
[6] = molecular target: Transient receptor potential cation channel subfamily M member 8 (Mus musculus) (UniProt Q8R4D5); assay: Agonist activity at mouse TRPM8 expressed in TREx-HEK cells at 300 uM by Fluo-4 AM dye-based Ca2+ imaging assay; assay type: cell-based
Chain of Transient receptor potential cation channel subfamily M member 8 (Mus musculus) (Q8R4D5 whole entry): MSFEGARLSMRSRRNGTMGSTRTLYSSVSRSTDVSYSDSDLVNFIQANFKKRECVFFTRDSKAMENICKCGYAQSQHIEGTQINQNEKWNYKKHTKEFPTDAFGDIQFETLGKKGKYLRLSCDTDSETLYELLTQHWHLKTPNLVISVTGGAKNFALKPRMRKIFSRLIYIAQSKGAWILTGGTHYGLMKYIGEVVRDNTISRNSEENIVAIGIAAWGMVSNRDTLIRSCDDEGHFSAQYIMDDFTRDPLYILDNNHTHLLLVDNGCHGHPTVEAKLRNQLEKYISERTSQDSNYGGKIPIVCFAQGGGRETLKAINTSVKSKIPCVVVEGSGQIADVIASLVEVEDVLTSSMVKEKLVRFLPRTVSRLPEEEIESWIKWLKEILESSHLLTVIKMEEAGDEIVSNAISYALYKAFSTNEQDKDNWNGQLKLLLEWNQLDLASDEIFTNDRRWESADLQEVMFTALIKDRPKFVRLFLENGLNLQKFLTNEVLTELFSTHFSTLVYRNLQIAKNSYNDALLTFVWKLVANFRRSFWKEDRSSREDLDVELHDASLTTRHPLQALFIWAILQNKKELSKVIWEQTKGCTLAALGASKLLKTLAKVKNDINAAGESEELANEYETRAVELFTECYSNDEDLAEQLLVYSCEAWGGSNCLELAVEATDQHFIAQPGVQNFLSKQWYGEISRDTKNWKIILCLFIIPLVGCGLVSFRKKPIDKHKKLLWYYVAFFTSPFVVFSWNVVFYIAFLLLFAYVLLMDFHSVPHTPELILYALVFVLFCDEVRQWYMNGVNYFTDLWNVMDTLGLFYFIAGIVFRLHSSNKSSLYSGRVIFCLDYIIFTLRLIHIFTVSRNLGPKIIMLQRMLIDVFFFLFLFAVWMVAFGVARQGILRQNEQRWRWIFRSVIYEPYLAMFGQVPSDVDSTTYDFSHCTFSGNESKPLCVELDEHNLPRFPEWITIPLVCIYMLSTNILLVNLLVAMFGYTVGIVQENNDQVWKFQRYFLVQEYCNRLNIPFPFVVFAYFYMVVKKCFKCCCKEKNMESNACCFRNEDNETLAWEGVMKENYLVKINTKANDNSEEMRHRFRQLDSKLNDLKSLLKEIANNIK
In short: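 Mouse TRPM8 stably expressed in TREx HEK cells, induced with 1 μg/mL tetracycline; Fluo-4 AM 3 μM loading, 1 h, 37 °C; compounds 300 μM freshly diluted from DMSO; Ca2+ change read at 37 °C; ionomycin 5 μM for maximum fluorescence; menthol 100 μM agonist control, BCTC 10 μM antagonist.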

[7] = molecular target: T2, Transient receptor potential cation channel subfamily V member 1; assay: Activation of human TRPV1 expressed in TREx-HEK cells at 300 uM in presence of TRPV1 antagonist CPZ by Fluo-4 AM dye-based Ca2+ imaging assay; assay type: cell-based; in short: as §2
[8] = molecular target: T1, Transient receptor potential cation channel subfamily A member 1; assay: Activation of human TRPA1 expressed in TREx-HEK cells by Fluo-4 AM dye-based Ca2+ imaging assay relative to 100 uM ITC; assay type: cell-based
[9] = molecular target: T2, Transient receptor potential cation channel subfamily V member 1; assay: Activation of human TRPV1 expressed in TREx-HEK cells at 300 uM by Fluo-4 AM dye-based Ca2+ imaging assay; assay type: cell-based; in short: as §2
[10] = molecular target: T2, Transient receptor potential cation channel subfamily V member 1; assay: Activation of human TRPV1 expressed in TREx-HEK cells by Fluo-4 AM dye-based Ca2+ imaging assay relative to 10 uM capsaicin; assay type: cell-based
[11] = molecular target: T1, Transient receptor potential cation channel subfamily A member 1; assay: Activation of human TRPA1 expressed in TREx-HEK cells by Fluo-4 AM dye-based Ca2+ imaging assay; assay type: cell-based
[12] = molecular target: T1, Transient receptor potential cation channel subfamily A member 1; assay: Activation of human TRPA1 expressed in TREx-HEK cells at 30 uM by Fluo-4 AM dye-based Ca2+ imaging assay; assay type: cell-based
In short: as §1, with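 “°C. Compounds in DMSO, diluted in measuring buffer just before addition; 1 μM (30 μM for one compound); HC030031 30 μM co-added where stated.” for “°C.”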

[13] = molecular target: T1, Transient receptor potential cation channel subfamily A member 1; assay: Activation of human TRPA1 expressed in TREx-HEK cells at 30 uM in presence of TRPA1 antagonist HC030031 by Fluo-4 AM dye-based Ca2+ imaging assay; assay type: cell-based
[14] = Effect on Ca2+ response in TREx-HEK cells at 30 uM by Fluo-4 AM dye-based Ca2+ imaging assay; assay type: ADME, cell-based; conditions: human
In short: as §1, with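 “°C. Compounds in DMSO, diluted in measuring buffer just before addition; 1 μM (30 μM for one compound); HC030031 30 μM co-added where stated.” for “°C.”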

T1 sequence (O75762 whole entry): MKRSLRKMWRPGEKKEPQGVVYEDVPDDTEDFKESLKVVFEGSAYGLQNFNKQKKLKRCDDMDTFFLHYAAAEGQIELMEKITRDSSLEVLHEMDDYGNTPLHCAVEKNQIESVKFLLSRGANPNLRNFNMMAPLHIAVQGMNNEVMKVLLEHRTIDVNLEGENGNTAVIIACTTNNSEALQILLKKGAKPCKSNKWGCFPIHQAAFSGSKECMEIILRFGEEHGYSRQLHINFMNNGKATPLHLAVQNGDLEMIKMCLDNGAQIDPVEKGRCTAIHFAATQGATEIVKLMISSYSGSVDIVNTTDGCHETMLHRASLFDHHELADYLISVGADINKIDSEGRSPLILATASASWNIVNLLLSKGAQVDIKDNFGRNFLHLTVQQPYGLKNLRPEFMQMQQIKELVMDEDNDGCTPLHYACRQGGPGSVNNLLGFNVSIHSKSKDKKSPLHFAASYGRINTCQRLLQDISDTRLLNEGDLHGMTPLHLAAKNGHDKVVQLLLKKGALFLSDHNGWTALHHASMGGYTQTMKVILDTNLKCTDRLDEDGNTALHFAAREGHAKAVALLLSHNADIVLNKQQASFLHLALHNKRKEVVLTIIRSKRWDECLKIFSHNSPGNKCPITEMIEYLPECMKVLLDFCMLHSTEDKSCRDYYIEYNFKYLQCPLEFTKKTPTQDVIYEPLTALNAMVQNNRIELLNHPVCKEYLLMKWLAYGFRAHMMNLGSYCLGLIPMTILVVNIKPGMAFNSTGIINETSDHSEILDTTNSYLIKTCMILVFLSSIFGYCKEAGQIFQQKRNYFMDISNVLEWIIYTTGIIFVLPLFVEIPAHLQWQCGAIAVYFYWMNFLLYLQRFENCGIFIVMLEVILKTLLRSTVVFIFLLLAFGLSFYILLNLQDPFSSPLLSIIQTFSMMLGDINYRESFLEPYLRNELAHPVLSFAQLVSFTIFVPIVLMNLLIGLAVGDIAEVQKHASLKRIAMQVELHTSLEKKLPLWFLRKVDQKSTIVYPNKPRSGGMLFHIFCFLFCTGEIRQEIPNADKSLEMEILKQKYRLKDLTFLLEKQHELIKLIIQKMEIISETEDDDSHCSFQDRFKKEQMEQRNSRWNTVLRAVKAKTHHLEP

**Q.** Which results are given for `C=CCN=C=S` [ALLYL ISOTHIOCYANATE]?
**A.** Activity [1]: Active; Activity [2]: inactive; EC50 ([3]; read-out: EC50): 160000 nM; Activity [4]: Non-toxic; Activity [5]: Non-toxic; Activity [6]: inactive; Activity [7]: inactive; max activation [8]: 97%; Activity [9]: Active; max activation [10]: 25%

**Q.** What does the source list for `S=C=NCc1ccccc1` [BENZYL ISOTHIOCYANATE]?
**A.** Activity [1]: Active; Activity [2]: inactive; EC50 ([3]; read-out: EC50): 223000 nM; Activity [4]: Non-toxic; Activity [5]: Non-toxic; Activity [6]: inactive; Activity [7]: inactive; max activation [8]: 95%; EC50 [11]: 250 nM; Activity [9]: Active; max activation [10]: 49%

**Q.** For `Oc1ccc(CN=C=S)cc1`, which Activity [12] is on record?
**A.** Active

**Q.** And the EC50 ([3]; read-out: EC50)?
**A.** 170000 nM

**Q.** What about the Activity [4] of the same molecule?
**A.** Non-toxic

**Q.** And the Activity [6]?
**A.** inactive

**Q.** What about the Activity [13] of the same molecule?
**A.** inactive

**Q.** And the Activity [7]?
**A.** inactive

**Q.** And the max activation [8]?
**A.** 96%

**Q.** What about the Activity [14] of the same molecule?
**A.** Non-toxic

**Q.** And the EC50 [11]?
**A.** 20000 nM

**Q.** What about the Activity [9] of the same molecule?
**A.** Active

**Q.** What about the max activation [10] of the same molecule?
**A.** 63%

**Q.** With `CSCCCCCCCN=C=S` as the molecule, how does the Activity [1] read?
**A.** Active

**Q.** And the Activity [2]?
**A.** inactive

**Q.** And the EC50 ([3]; trex-hek)?
**A.** Not Active

**Q.** And the Activity [5]?
**A.** Non-toxic

**Q.** What about the Activity [6] of the same molecule?
**A.** inactive

**Q.** And the max activation [8]?
**A.** 90%

**Q.** And the EC50 [11]?
**A.** 610 nM

**Q.** What about the Activity [9] of the same molecule?
**A.** inactive

**Q.** And the max activation [10]?
**A.** inactive

**Q.** For `C=CCCCCCN=C=S`, which Activity [1] is on record?
**A.** Active

**Q.** And the Activity [2]?
**A.** inactive

**Q.** What about the EC50 ([3]; trex-hek) of the same molecule?
**A.** Not Active

**Q.** And the Activity [5]?
**A.** Non-toxic

**Q.** And the Activity [6]?
**A.** inactive

**Q.** And the max activation [8]?
**A.** 90%

**Q.** What about the EC50 [11] of the same molecule?
**A.** 1050 nM

**Q.** What about the Activity [9] of the same molecule?
**A.** inactive

**Q.** What about the max activation [10] of the same molecule?
**A.** inactive

**Q.** For `CSCCCCCN=C=S`, which Activity [1] is on record?
**A.** Active

**Q.** What about the Activity [2] of the same molecule?
**A.** inactive

**Q.** And the EC50 ([3]; trex-hek)?
**A.** Not Active

**Q.** And the Activity [5]?
**A.** Non-toxic

**Q.** What about the Activity [6] of the same molecule?
**A.** inactive

**Q.** What about the max activation [8] of the same molecule?
**A.** 92%

**Q.** And the EC50 [11]?
**A.** 500 nM

**Q.** What about the Activity [9] of the same molecule?
**A.** inactive

**Q.** And the max activation [10]?
**A.** inactive

**Q.** Which results are given for `CC(C)N=C=S` [ISOPROPYL ISOTHIOCYANATE]?
**A.** Activity [1]: Active; Activity [2]: inactive; EC50 ([3]; read-out: EC50): 100000 nM; Activity [4]: Non-toxic; Activity [5]: Non-toxic; Activity [6]: inactive; Activity [7]: inactive; max activation [8]: 82%; EC50 [11]: 530 nM; Activity [9]: Active; max activation [10]: 50%

**Q.** What does the source list for `C=CCCCN=C=S`?
**A.** Activity [1]: Active; Activity [2]: inactive; EC50 ([3]; trex-hek): Not Active; Activity [5]: Non-toxic; Activity [6]: inactive; max activation [8]: 90%; EC50 [11]: 540 nM; Activity [9]: inactive; max activation [10]: inactive

**Q.** Which results are given for `S=C=NCCc1ccccc1` [PHENETHYLISOTHIOCYANATE]?
**A.** Activity [1]: Active; Activity [2]: inactive; EC50 ([3]; read-out: EC50): 180000 nM; Activity [4]: Non-toxic; Activity [5]: Non-toxic; Activity [6]: inactive; Activity [7]: inactive; max activation [8]: 94%; EC50 [11]: 370 nM; Activity [9]: Active; max activation [10]: 43%

**Q.** What does the source list for `CSCCCN=C=S`?
**A.** Activity [1]: Active; Activity [2]: inactive; EC50 ([3]; trex-hek): Not Active; Activity [5]: Non-toxic; Activity [6]: inactive; max activation [8]: 94%; EC50 [11]: 450 nM; Activity [9]: inactive; max activation [10]: inactive

**Q.** For `CSCCCCCCN=C=S`, which Activity [1] is on record?
**A.** Active

**Q.** What about the Activity [2] of the same molecule?
**A.** inactive

**Q.** What about the EC50 ([3]; trex-hek) of the same molecule?
**A.** Not Active

**Q.** And the Activity [6]?
**A.** inactive

**Q.** And the max activation [8]?
**A.** 92%

**Q.** And the EC50 [11]?
**A.** 580 nM

**Q.** What about the Activity [9] of the same molecule?
**A.** inactive

**Q.** What about the max activation [10] of the same molecule?
**A.** inactive

**Q.** With `CCC(C)N=C=S` (centres undefined) as the molecule, how does the Activity [1] read?
**A.** Active

**Q.** What about the Activity [2] of the same molecule?
**A.** inactive

**Q.** What about the EC50 ([3]; read-out: EC50) of the same molecule?
**A.** 100000 nM

**Q.** And the Activity [4]?
**A.** Non-toxic

**Q.** And the Activity [5]?
**A.** Non-toxic

**Q.** What about the Activity [6] of the same molecule?
**A.** inactive

**Q.** And the Activity [7]?
**A.** inactive

**Q.** What about the max activation [8] of the same molecule?
**A.** 88%

**Q.** What about the EC50 [11] of the same molecule?
**A.** 680 nM

**Q.** What about the Activity [9] of the same molecule?
**A.** Active

**Q.** What about the max activation [10] of the same molecule?
**A.** 62%

**Q.** What does the source list for `C=CCCCCN=C=S`?
**A.** Activity [1]: Active; Activity [2]: inactive; EC50 ([3]; trex-hek): Not Active; Activity [5]: Non-toxic; Activity [6]: inactive; max activation [8]: 93%; EC50 [11]: 1040 nM; Activity [9]: inactive; max activation [10]: inactive

**Q.** For `CC(C)CN=C=S`, which Activity [1] is on record?
**A.** Active

**Q.** What about the Activity [2] of the same molecule?
**A.** inactive

**Q.** And the EC50 ([3]; trex-hek)?
**A.** Not Active

**Q.** What about the Activity [5] of the same molecule?
**A.** Non-toxic

**Q.** And the Activity [6]?
**A.** inactive

**Q.** What about the max activation [8] of the same molecule?
**A.** 89%

**Q.** What about the EC50 [11] of the same molecule?
**A.** 690 nM

**Q.** What about the max activation [10] of the same molecule?
**A.** inactive

**Q.** For `C=CCCN=C=S`, which Activity [1] is on record?
**A.** Active

**Q.** What about the Activity [2] of the same molecule?
**A.** inactive

**Q.** What about the EC50 ([3]; trex-hek) of the same molecule?
**A.** Not Active

**Q.** And the Activity [5]?
**A.** Non-toxic

**Q.** And the Activity [6]?
**A.** inactive

**Q.** And the max activation [8]?
**A.** 95%

**Q.** What about the EC50 [11] of the same molecule?
**A.** 360 nM

**Q.** And the Activity [9]?
**A.** inactive

**Q.** What about the max activation [10] of the same molecule?
**A.** inactive
